pEC50, pIC50: −log10 of the molar value.
Legend:
[1] = biological target: 5-hydroxytryptamine receptor 6 (Homo sapiens, UniProt P50406); experiment: Antagonist activity at human recombinant 5-HT6 receptor expressed in HEK293 cells assessed as inhibition of serotonin-induced intracellular cAMP accumulation by LANCE technique; format: functional, cell-based; conditions: for pIC50: read-out: IC50; for IC50: hek293
Summary of the method: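 Cells continuously express recombinant human 5-HT6 receptors. Serotonin stimulation raises intracellular cyclic AMP, which was monitored continuously by LANCE technology. Read-out was inhibition of the serotonin-dependent cAMP response.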

Histamine H1 receptor [2] = biological target: T1, Histamine H1 receptor (Homo sapiens, UniProt P35367); experiment: Antagonist activity at human histamine H1 receptor in SK-N-SH cells assessed as inhibition of histamine-induced calcium level increase during phase-1 compound incubated before histamine addition by Fura-2 based fluorometric assay; format: functional, cell-based
Summary of the method: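 H1 receptor Ca-dependent signalling was measured in SK-N-SH cells as blockade of histamine-induced calcium flow in phase-I. IC50 values were reported.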

Histamine H1 receptor [3] = biological target: T1, Histamine H1 receptor; experiment: Antagonist activity at human histamine H1 receptor in SK-N-SH cells assessed as inhibition of histamine-induced calcium flow during phase-II compound dosed after histamine addition by Fura-2 based fluorometric assay; format: functional
[4] = Inhibition of L-type calcium channel
[5] = Neuroprotective activity in cerebellum cell culture assessed as protection against beta-amyloid fragment Abeta (25-35)-induced neurotoxicity; format: functional, tissue-based
[6] = biological target: Glutamate NMDA receptor (Rattus norvegicus) (UniProt P35439+Q00959+Q00960+Q00961+Q62645+Q8VHN2+Q9R1M7); experiment: Inhibition of NMDA receptor in rat brain cortical neurons assessed as blocking of NMDA-induced currents; format: tissue-based
Acetylcholinesterase = Acetylcholinesterase (Homo sapiens, UniProt P22303); experiment: Inhibition of AChE
Cholinesterase = Cholinesterase (Homo sapiens, UniProt P06276); experiment: Inhibition of BuChE
Sequence of Cholinesterase (P06276 whole entry): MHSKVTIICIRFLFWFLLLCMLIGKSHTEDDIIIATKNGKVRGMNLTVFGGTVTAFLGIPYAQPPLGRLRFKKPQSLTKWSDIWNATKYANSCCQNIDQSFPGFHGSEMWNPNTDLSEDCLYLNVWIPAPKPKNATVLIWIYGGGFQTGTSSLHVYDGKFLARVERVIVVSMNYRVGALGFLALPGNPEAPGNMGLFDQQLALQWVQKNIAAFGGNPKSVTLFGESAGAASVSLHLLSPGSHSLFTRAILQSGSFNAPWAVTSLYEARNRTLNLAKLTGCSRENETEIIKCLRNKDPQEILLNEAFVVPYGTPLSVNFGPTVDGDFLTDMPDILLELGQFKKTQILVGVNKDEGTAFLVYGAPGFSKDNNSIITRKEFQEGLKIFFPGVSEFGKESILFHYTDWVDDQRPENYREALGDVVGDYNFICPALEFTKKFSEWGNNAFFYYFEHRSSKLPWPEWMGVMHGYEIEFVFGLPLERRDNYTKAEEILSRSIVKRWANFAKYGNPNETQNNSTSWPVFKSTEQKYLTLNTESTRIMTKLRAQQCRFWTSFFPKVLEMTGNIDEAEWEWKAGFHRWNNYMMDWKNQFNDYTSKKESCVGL

Sequence of 5-hydroxytryptamine receptor 6 (P50406 whole entry): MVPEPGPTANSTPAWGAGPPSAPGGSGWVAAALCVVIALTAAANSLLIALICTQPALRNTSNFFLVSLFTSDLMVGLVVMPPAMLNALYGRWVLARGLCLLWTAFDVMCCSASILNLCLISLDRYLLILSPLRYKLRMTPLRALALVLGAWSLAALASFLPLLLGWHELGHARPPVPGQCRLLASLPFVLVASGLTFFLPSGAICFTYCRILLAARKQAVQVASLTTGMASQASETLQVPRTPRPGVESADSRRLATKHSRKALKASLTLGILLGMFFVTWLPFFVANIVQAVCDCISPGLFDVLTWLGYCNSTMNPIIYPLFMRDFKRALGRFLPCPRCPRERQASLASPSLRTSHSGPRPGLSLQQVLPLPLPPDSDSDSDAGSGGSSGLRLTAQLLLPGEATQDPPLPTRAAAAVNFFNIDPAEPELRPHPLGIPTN
T1 sequence (P35367 whole entry): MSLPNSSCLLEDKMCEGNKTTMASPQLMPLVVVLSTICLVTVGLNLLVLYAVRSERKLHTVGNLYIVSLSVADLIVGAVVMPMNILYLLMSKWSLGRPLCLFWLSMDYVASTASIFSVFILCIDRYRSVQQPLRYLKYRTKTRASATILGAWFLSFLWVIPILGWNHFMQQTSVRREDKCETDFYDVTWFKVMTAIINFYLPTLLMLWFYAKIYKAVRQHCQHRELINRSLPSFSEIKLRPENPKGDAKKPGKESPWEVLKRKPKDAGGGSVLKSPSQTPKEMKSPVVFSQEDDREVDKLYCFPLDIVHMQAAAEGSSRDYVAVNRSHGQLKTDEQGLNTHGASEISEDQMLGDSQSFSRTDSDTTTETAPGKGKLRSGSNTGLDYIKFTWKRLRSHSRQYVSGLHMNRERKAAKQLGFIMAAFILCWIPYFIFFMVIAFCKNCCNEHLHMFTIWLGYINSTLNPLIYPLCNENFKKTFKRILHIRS
Sequence of Acetylcholinesterase (P22303 whole entry): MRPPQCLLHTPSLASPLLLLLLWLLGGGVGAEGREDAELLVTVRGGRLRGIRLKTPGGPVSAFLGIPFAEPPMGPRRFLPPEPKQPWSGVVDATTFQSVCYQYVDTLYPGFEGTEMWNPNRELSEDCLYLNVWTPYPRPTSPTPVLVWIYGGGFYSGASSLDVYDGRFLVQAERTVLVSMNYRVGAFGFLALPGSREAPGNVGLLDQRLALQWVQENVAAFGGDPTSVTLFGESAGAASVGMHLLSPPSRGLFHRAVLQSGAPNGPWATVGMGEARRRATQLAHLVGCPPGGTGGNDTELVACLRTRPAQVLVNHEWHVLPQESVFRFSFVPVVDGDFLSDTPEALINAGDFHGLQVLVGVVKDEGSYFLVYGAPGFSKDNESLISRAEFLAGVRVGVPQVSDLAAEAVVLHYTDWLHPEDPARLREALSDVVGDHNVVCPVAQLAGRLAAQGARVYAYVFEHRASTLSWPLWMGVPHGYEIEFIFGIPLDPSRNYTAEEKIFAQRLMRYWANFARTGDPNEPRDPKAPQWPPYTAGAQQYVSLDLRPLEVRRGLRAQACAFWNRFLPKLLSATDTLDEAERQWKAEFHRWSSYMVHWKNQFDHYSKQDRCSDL

SMILES | pIC50 [1] | pIC50 (Histamine H1 receptor [2]) | pIC50 (Histamine H1 receptor [3]) | other results
CN1CCc2c(c3cc(-c4cccnc4)ccc3n2CCc2ccccn2)C1 | 4.36 | 5.15 |  | 
Cc1ccc2c(c1)c1c(n2CCc2ccncc2)CCN(C2CCN(C)CC2)C1 |  | 5.12 |  | IC50 [1]: Not Active
Cc1ccc2c(c1)c1c(n2CCc2cnccn2)CCN(C)C1 | 5.69 | 6.49 | 5.10 | 
CN1CCc2c(c3cc(F)ccc3n2CCc2ccccn2)C1 | 5.53 | 6.03 | 6.21 | 
COc1ccc2c(c1)c1c(n2CCc2ccncc2)CCN(C)C1 | 5.36 | 6.41 |  | 
CN1CCc2c(c3ccccc3n2CCc2ccccn2)C1 | 4.80 | 5.74 | 6.03 | 
COc1ccc2c(c1)c1c(n2CCc2ccccn2)CCN(C)C1 | 5.08 | 5.33 |  | 
CN1CCc2c(c3cc(C(F)(F)F)ccc3n2CCc2ccncc2)C1 | 5.19 | 6.66 |  | 
Cc1ccc2c(c1)c1c(n2CCc2ccncc2)CCN(C)C1 | 6.43 | 6.80 | 5.40 | 
CN1CCc2c(c3cc(C(F)(F)F)ccc3n2CCc2ccccn2)C1 | 5.80 | 6.25 | 5.80 | 
CN1CCc2c(c3cc(C(=O)O)ccc3n2CCc2ccncc2)C1 | < 5.00 | < 5.00 |  | 
CN1CCc2c(c3cc(F)ccc3n2CCc2ccncc2)C1 | 5.49 | 6.92 | 6.33 | 
CN1CCc2c(c3ccccc3n2CCc2ccncc2)C1 | 5.05 | 6.92 | 6.30 | 
CN1CCc2c(c3ccccc3n2CCc2cccnc2)C1 | 5.22 | 7.00 | 6.39 | 
CN1CCc2c(c3cc(C(F)(F)F)ccc3n2CCc2cccnc2)C1 | 5.24 | < 5.00 |  | 
Cc1ccc2c(c1)c1c(n2CCc2ccccn2)CCN(C2CCN(C)CC2)C1 |  | < 5.00 |  | IC50 [1]: Not Active
Cc1ccc(CCn2c3c(c4cc(F)ccc42)CN(C)CC3)cn1 | 4.97 | 6.96 | 6.14 | 
CN1CCc2c(c3cc(C#N)ccc3n2CCc2ccccn2)C1 | 5.13 | 5.89 |  | 
Cc1ccc2c(c1)c1c(n2CCc2cccnc2)CCN(C2CCN(C)CC2)C1 |  | 5.55 |  | IC50 [1]: Not Active
Cc1ccc2c(c1)c1c(n2CCc2ccc(C)nc2)CCN(C)C1 [LATREPIRDINE] | 6.05 | 6.80 | 5.80 | pIC50 [4]: 4.24; pEC50 [5]: 4.60; ED50 [6]: 42000 nM; pIC50 (Acetylcholinesterase): 4.35; pIC50 (Cholinesterase): 5.10
CN1CCc2c(c3cc(Br)ccc3n2CCc2ccccn2)C1 | 5.98 | 6.92 |  | 
Cc1ccc2c(c1)c1c(n2CCc2ccccn2)CCN(C)C1 | 6.07 | 6.30 | 5.00 | 
Cc1ccc2c(c1)c1c(n2CCc2cccnc2)CCN(C)C1 | 6.36 | 6.30 | 5.50 | 
CN1CCc2c(c3cc(F)ccc3n2CCc2cccnc2)C1 | < 5.00 | 6.19 | 6.03 | 
